# Test results as given in ChEMBL document CHEMBL1143700, “Antiangiogenic versus cytotoxic activity in analogues of aeroplysinin-1” (Bioorg Med Chem, 2007).
# How the values were obtained:
# [1] = Effect on tube formation of BAEC assessed as sprouting inhibition after 48 hrs; type: functional, Bos taurus
# How it was run: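 BAE cells coated onto Cytodex 3 microcarrier beads over 48 h at 37 °C, 5% CO₂. Beads (250/mL) seeded onto Matrigel in wells containing compound; medium added after 30 min. After 48 h, sprout extent and length scored by microscopy against untreated wells. MIC = lowest concentration with no tube formation; ">" means not reached at the top concentration tested.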
# [2] = Cytotoxicity against BAEC after 2 days by MTT assay; type: cell-based, Bos taurus
# How it was run: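 BAE cells (primary bovine aortic endothelium, collagenase-isolated; grown in DMEM/20% FBS), 8·10³ per well, exposed to serial dilutions for 2 days at 37 °C, 5% CO₂. MTT (5 mg/mL in PBS) then added for a further 2 h at 37 °C. Formazan dissolved in DMSO and read spectrophotometrically. IC50 = concentration inhibiting growth by 50%; ">" means not reached at the top concentration tested.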
# [3] = Ratio of MIC for BAEC sprouting to IC50 for BAEC; type: functional, Bos taurus
# [4] = Bos taurus, 48 h, read-out: MIC
SMILES,"MIC [1, 4] [µM]","IC50 ([2]; Bos taurus, BAEC, 48 h) [µM]",Ratio [3],MIC [1] [µM],IC50 ([2]; baec) [µM]
COC(=O)/C(=C/c1cc(Br)c(OC)c(Br)c1OCc1ccccc1)NC(=O)c1ccccc1,> 35,> 17,–,–,–
COc1c(Br)cc(/C=C2\N=C(c3ccccc3)OC2=O)c(OC(=O)c2ccccc2)c1Br,27,> 18,–,–,–
OCc1cc(Br)cc(Br)c1O,71,> 35,–,–,–
COc1c(Br)cc(C=O)c(OC(C)=O)c1Br,33,23,0.7,–,–
COc1c(Br)cc(C=O)c(OCc2ccccc2)c1Br,> 12.5,> 12.5,–,–,–
COc1c(Br)cc(CO)c(OCCO)c1Br,28,> 28,–,–,–
COC(=O)COc1c(C=O)cc(Br)c(OC)c1Br,52,151,3,–,–
COc1c(Br)cc(CO)c(OCc2ccccc2)c1Br,> 12,> 12,–,–,–
COC(=O)COc1c(CO)cc(Br)c(OC)c1Br,> 26,> 26,–,–,–
COc1c(Br)cc2c(c1Br)OCC(O)OC2 (centres undefined),> 28,> 28,–,–,–
COc1c(Br)cc(C=O)c(OCc2cc(N(C)C)ccc2Br)c1Br,> 38,> 19,–,–,–
COC(=O)/C=C/c1cc(Br)c(OC)c(Br)c1O,> 14,> 14,–,–,–
O=C1C=CC(Br)=C[C@]12CO2,25,> 25,–,–,–
COC1=C(Br)C(=O)[C@]2(C=C1)CO2,3,11,4,–,–
COc1c(Br)cc(C=O)c(O)c1Br,> 16,806,–,–,–
O=Cc1cc(Br)cc(Br)c1O,71,36,0.5,–,–

SMILES,"MIC [1, 4] [µM]","IC50 ([2]; Bos taurus, BAEC, 48 h) [µM]",Ratio [3],MIC [1] [µM],IC50 ([2]; baec) [µM]
COc1c(Br)cc(CO)c(O)c1Br,> 16,> 16,–,–,–
COc1c(Br)cc(/C=C2\N=C(c3ccccc3)OC2=O)c(OC(=O)c2ccc(N(C)C)cc2)c1Br,> 17,83,–,–,–
COC1=CC(=O)[C@]2(C=C1Br)CO2,> 22,> 22,–,–,–
COc1ccc(C=O)c(O)c1,> 33,> 33,–,–,–
COc1c(Br)cc(C=O)c(OC(=O)c2ccc(N(C)C)cc2)c1Br,> 44,> 22,–,–,–
O=C1C(Br)=CC(Br)=C[C@]12CO2,2,12,6,–,–
COC(=O)CCc1cc(Br)c(OC)c(Br)c1O,> 27,136,–,–,–
COc1c(Br)cc(/C=C2\N=C(c3ccccc3)OC2=O)c(OCc2ccccc2)c1Br,1,921,921,–,–
COc1c(Br)cc(/C=C2\N=C(c3ccccc3)OC2=O)c(O)c1Br,> 22,> 22,–,–,–
COc1c(Br)cc(/C=C2\N=C(c3ccccc3)OC2=O)c(OCc2cc(N(C)C)ccc2Br)c1Br [listing 1 of 2 here],–,–,–,>30,> 15
COc1c(Br)cc(/C=C2\N=C(c3ccccc3)OC2=O)c(OCc2cc(N(C)C)ccc2Br)c1Br [listing 2 of 2 here],> 28,–,–,–,71
O=C1C2(Br)C=C(Br)C([C@H]3[C@]2(Br)C=C(Br)C(=O)[C@]32CO2)[C@@]12CO2 (some centres undefined),2,4,2,–,–
COC1=CC(=O)[C@]2(C=C1)CO2,33,33,1,–,–
COC1=C(Br)C(=O)[C@]2(C=C1Br)CO2,3,161,54,–,–
COC1=C(Br)C(=O)[C@@]2(CO2)C(OC)=C1Br,15,> 15,–,–,–
"COC1=C(Br)[C@H](O)[C@](O)(CC#N)C=C1Br (single isomer, unassigned)",2,29,14,–,–
